How the values were obtained:
[1] = Cytotoxicity against mouse BV2 cells assessed as cell viability at 20 uM after 24 hrs by MTT assay relative to control; assay type: cell-based, BV-2; details: read-out: Activity
Outline: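 BV-2 cells grown in DMEM with 10% heat-inactivated FBS at 37 °C under 5% CO2. Medium switched to 0.5% FBS at 85% confluence before treatment. Viability measured after 24 h compound exposure by colorimetric MTT reduction. Mean ± SD of three individual experiments.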

[2] = tested on: BV-2; test: Inhibition of LPS-induced COX-2 expression in mouse BV2 cells at 20 uM pretreated for 15 mins followed by LPS-stimulation after 24 hrs by western blot analysis relative to control; assay type: functional
Outline: (§1)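 BV-2 cells at 80% confluence, serum-free medium for 24 h. Cells given DMSO or compound, then LPS 150 ng/mL for 24 h. Lysate supernatants run on SDS-PAGE, blotted to PVDF, probed with anti-COX-2 or anti-iNOS and HRP secondary, detected by ECL. Protein levels expressed as fold of control. Mean ± SD of three experiments.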

[3] = tested on: BV-2; test: Inhibition of LPS-induced iNOS expression in mouse BV2 cells at 20 uM pretreated for 15 mins followed by LPS-stimulation after 24 hrs by western blot analysis relative to control; assay type: functional; outline: as §1
[4] = tested on: BV-2; test: Inhibition of LPS-induced iNOS expression in mouse BV2 cells pretreated for 15 mins followed by LPS-stimulation after 24 hrs by western blot analysis; assay type: functional, cell-based
Outline: (§2)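 Western blot in BV-2 microglia after serum-free conditioning for 24 h. Compound given at 2, 5, 10 and 20 μM, then LPS 150 ng/mL for 24 h. iNOS and COX-2 detected by ECL and expressed relative to control. IC50 calculated from the concentration–response data.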

[5] = tested on: BV-2; test: Inhibition of LPS-induced nitric oxide production in mouse BV2 cells pretreated for 30 mins followed by LPS-stimulation after 24 hrs by Griess assay; assay type: functional, cell-based
Outline: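 BV2 cells seeded at 5 × 10^5 per well for 16 h, then moved to phenol red-free DMEM. Cells pretreated 30 min with vehicle or compound (2, 10, 20, 40 μM), then given LPS 150 ng/mL for 24 h. Supernatant nitrate reduced with nitrate reductase and cofactors for 1 h at RT in the dark. Griess A and B added for 20 min, then A550 read. Nitrite obtained by regression against NaNO2 standards, and IC50 derived. Curcumin used as positive control.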

[6] = tested on: BV-2; test: Inhibition of LPS-induced COX-2 expression in mouse BV2 cells pretreated for 15 mins followed by LPS-stimulation after 24 hrs by western blot analysis; assay type: functional, cell-based; outline: as §2

Compound | viability at 24 h, 20 µM [1] | fold change (FC) [2] | fold change (FC) [3] | also measured
CC1=C2[C@@H](C=C3CCC[C@H](C)[C@@]3(C)[C@H]2O)OC1=O | 90.2% | 6.4 | 3.2 | 
C=C1CO[C@@H]2C=C3CCC[C@H](C)[C@@]3(C)C[C@@]12O | 87.7% | 2.1 | 1.8 | IC50 [4]: 8.1 µM; inhibition [4]: Dose-dependent effect; IC50 [5]: 21.7 µM; inhibition [5]: Dose-dependent effect; IC50 [6]: 16.6 µM; inhibition [6]: Dose-dependent effect
C=C(C=O)[C@@H]1C[C@@]2(C)C(=CC1=O)CCC[C@@H]2C | 46.1% |  |  | 
C=C(C=O)[C@@H]1C[C@@]2(C)C(=C[C@H]1O)CCC[C@@H]2C | 44.6% |  |  | 
C=C(CO)C1=C[C@@]2(C)C(=CC1=O)CCC[C@@H]2C | 73.8% | 3.7 | 3.6 | 
C=C(C)[C@@H]1Cc2cc(CO)ccc2O1 | 85.9% | 2.4 | 1.9 | IC50 [4]: 11.6 µM; inhibition [4]: Dose-dependent effect; IC50 [5]: 33.8 µM; IC50 [6]: 12.7 µM; inhibition [6]: Dose-dependent effect
CCCCC1OC(=O)c2c(O)cccc21 (configuration not stated) |  | 6.5 | 4.3 | 
CCCCCc1cccc(O)c1CO |  | 5.6 | 3.4 | 
CC1=C2[C@@H](C=C3C=CC[C@H](C)[C@@]3(C)[C@H]2O)OC1=O | 79.3% | 4.9 | 4.5 | 
O=C1C[C@H](O)Cc2cc(O)cc(O)c21 |  | 4.9 | 2.9 | 
C=C(C)[C@@H]1Cc2cc(C=O)ccc2O1 |  | 4.2 | 3 | 
COc1cc(/C=C/C(=O)CC(=O)/C=C/c2ccc(O)c(OC)c2)ccc1O [CURCUMIN] |  |  |  | IC50 [5]: 4.5 µM
